Laboratory results reported in ChEMBL document CHEMBL1148395, “Synthesis, biological properties, and molecular modeling investigations of novel 3,4-diarylpyrazolines as potent and selective CB(1) cannabinoid receptor antagonists” (J Med Chem, 2004).

How the values were obtained:
[1] = target: Cannabinoid receptor 1 (Rattus norvegicus) (UniProt P20272); experiment: In vivo effective dose to antagonise cannabinoid receptor 1 agonist (CP-55940) induced hypotension in rat upon peroral administration; assay type: functional, organism-based
[2] = target: Cannabinoid receptor 1 (Mus musculus) (UniProt P47746); experiment: In vivo least effective dose required to antagonise cannabinoid receptor 1 agonist (WIN-55212) induced hypothermia in mouse upon peroral administration
[3] = target: Cannabinoid receptor 2 (Homo sapiens, UniProt P34972); experiment: Affinity to displace CP-55940 binding from Cannabinoid receptor 2 of human expressed in CHO cells; assay type: cell-based
Method in brief: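 Bound and free ligand separated by glass-fibre filtration, filter radioactivity counted by liquid scintillation. IC50 values from at least two independent measurements combined and converted to Ki by Cheng-Prusoff.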

[4] = target: T1, Cannabinoid receptor 1 (Homo sapiens, UniProt P21554); experiment: Antagonistic activity towards cannabinoid receptor 1 expressed as [3H]Arachidonic acid release in CHO cells; assay type: functional, cell-based; details: read-out: pA2 (converted)
[5] = target: T1, Cannabinoid receptor 1; experiment: biochemical; assay type: cell-based, CHO
[6] = Partition coefficient (logP); assay type: physicochemical; details: octanol/water
Method in brief: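 n-Octanol/water partition measured by RP-HPLC following an OECD method. Mobile phase buffered at pH > 11 on an aluminum-based octadecyl stationary phase.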

[7] = Mean percentage of compound transport through membrane; expressed as membrane transport; assay type: ADME
Method in brief: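 Transport across a PK1 LLC MDR (human MDR1) cell monolayer with compound at 1 µg/mL added to one side. Membrane passage taken as the mean percentage of compound moved bottom-to-top and top-to-bottom at 3 h after addition.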

[8] = Mean percentage of compound transport through P-glycoprotein; expressed as p-glycoprotein affinity; assay type: ADME
Method in brief: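 Human MDR1 P-glycoprotein transport across a monolayer of PK1 LLC MDR cells; compound added at 1 µg/mL to one side. Bottom-to-top and top-to-bottom transport measured; Pgp factor taken as the ratio of bottom-to-top to top-to-bottom transport, given as mean percentage of compound transported.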

Sequence of Cannabinoid receptor 1 (Mus musculus) (P47746 whole entry, looked up): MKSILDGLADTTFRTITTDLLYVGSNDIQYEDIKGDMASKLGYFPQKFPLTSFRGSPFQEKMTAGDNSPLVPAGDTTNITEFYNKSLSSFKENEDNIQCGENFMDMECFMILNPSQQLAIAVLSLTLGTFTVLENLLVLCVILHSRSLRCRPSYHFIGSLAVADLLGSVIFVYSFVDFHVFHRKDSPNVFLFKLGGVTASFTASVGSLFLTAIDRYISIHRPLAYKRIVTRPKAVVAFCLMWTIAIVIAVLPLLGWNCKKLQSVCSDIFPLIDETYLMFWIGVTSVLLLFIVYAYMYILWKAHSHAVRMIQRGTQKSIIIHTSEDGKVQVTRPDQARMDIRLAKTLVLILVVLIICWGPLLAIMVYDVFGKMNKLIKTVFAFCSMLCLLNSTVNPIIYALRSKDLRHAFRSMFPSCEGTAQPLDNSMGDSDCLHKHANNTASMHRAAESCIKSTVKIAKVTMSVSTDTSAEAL
T1 sequence (P21554 whole entry): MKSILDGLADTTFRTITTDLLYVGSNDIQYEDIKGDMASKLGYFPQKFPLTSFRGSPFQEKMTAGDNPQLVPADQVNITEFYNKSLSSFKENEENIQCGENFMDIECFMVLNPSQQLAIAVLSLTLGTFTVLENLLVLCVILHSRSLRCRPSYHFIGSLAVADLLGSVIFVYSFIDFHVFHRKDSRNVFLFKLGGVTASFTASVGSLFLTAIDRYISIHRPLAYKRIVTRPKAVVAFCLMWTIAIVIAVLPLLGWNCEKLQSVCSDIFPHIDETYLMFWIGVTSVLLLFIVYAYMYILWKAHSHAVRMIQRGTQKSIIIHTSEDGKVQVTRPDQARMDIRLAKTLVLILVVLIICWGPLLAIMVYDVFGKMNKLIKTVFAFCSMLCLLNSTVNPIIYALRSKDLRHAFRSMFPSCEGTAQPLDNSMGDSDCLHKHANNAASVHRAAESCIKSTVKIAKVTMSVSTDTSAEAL
Sequence of Cannabinoid receptor 2 (P34972 whole entry): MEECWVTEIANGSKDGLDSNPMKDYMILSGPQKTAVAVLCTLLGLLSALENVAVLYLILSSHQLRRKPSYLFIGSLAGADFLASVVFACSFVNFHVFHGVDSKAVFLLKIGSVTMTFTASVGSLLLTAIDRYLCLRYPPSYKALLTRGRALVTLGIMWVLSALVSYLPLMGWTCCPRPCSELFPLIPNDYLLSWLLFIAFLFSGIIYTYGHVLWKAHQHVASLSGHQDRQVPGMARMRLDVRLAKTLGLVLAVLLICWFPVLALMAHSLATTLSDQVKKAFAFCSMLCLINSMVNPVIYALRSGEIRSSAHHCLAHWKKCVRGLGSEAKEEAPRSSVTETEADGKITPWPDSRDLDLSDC
Sequence of Cannabinoid receptor 1 (Rattus norvegicus) (P20272 whole entry): as the sequence (P47746 whole entry, looked up) above, with D95E counted along it

Row | Compound | Ki [3] [µM] | Kb [4] [µM] | Ki [5] [µM] | also measured
1 | C/N=C(\NS(=O)(=O)c1ccc(C(F)(F)F)cc1)N1C[C@@H](c2ccccc2)C(c2ccc(Cl)cc2)=N1 |  |  |  | ED50 [1]: > 30 mg/kg; LED [2]: > 30 mg/kg
2 | C/N=C(\NS(=O)(=O)c1ccc(C(F)(F)F)cc1)N1CC(c2ccccc2)C(c2ccc(Cl)cc2)=N1 (centres undefined) |  |  |  | ED50 [1]: 8.9 mg/kg; LED [2]: 3 mg/kg
3 | COc1ccc(S(=O)(=O)NC(=N)N2CC(c3ccccc3)C(c3ccc(Cl)cc3)=N2)cc1 (centres undefined) | > 1 | 0.00501 | 0.196 | 
4 | CN/C(=N\S(=O)(=O)c1ccc(Cl)cc1)N1CC(c2ccccc2)C(c2ccc(Cl)cc2)=N1 (centres undefined) |  |  |  | ED50 [1]: 15 mg/kg
5 | CN/C(=N/S(=O)(=O)c1ccc(C(F)(F)F)cc1)N1C[C@H](c2ccccc2)C(c2ccc(Cl)cc2)=N1 | 3.51 | 0.001 | 0.0359 | 
6 | C/N=C(\NS(=O)(=O)c1ccc(C)cc1)N1CC(c2ccccc2)C(c2ccc(Cl)cc2)=N1 (centres undefined) |  | 0.00251 |  | 
7 | C/N=C(\NS(=O)(=O)c1ccc(C(F)(F)F)cc1)N1C[C@H](c2ccccc2)C(c2ccc(Cl)cc2)=N1 |  |  |  | ED50 [1]: 2 mg/kg; LED [2]: 1 mg/kg
8 | C/N=C(\NS(=O)(=O)c1ccc(Cl)cc1)N1C[C@@H](c2ccccc2)C(c2ccc(Cl)cc2)=N1 |  |  |  | ED50 [1]: > 30 mg/kg
9 | C/N=C(\NS(=O)(=O)c1ccc(F)cc1)N1CC(c2ccccc2)C(c2ccc(Cl)cc2)=N1 (centres undefined) | > 1 | 0.00316 | 0.338 | 
10 | CS/C(=N\S(=O)(=O)c1ccc(C(F)(F)F)cc1)N1CC(c2ccccc2)C(c2ccc(Cl)cc2)=N1 (centres undefined) | > 1 | 0.0002 | 0.0166 | 
11 | C/N=C(\NS(=O)(=O)c1cccc(C(F)(F)F)c1)N1CC(c2ccccc2)C(c2ccc(Cl)cc2)=N1 (centres undefined) | > 1 | 0.000794 | 0.0365 | 
12 | N=C(NS(=O)(=O)c1ccc(Cl)cc1)N1CC(c2ccccc2)C(c2ccc(Cl)cc2)=N1 (centres undefined) |  |  |  | ED50 [1]: > 30 mg/kg; LED [2]: > 30 mg/kg
13 | C/N=C(\NS(=O)(=O)c1ccc(Cl)cc1)N1CC(c2ccccc2)C(c2ccc(F)cc2)=N1 (centres undefined) |  | 0.0251 | 0.214 | 
14 | CN(C)/C(=N\S(=O)(=O)c1ccc(F)cc1)N1CC(c2ccccc2)C(c2ccc(Cl)cc2)=N1 (centres undefined) | > 1 | > 0.0316 | > 1 | 
15 | CN(C)/C(=N\S(=O)(=O)c1ccc(Cl)cc1)N1CC(c2ccccc2)C(c2ccc(Cl)cc2)=N1 (centres undefined) | > 1 | 0.00316 | 0.28 | ED50 [1]: > 30 mg/kg; logP [6]: 4.8; Activity [7]: 15.2; Activity [8]: 1.4
16 | CN=C(NS(=O)(=O)c1ccc(Cl)cc1)N1CC(c2ccc(F)cc2)C(c2ccc(Cl)cc2)=N1 (centres undefined) |  |  | 0.584 | 
17 | CNC(=NS(=O)(=O)c1cccc(Cl)c1)N1CC(c2ccccc2)C(c2ccc(Cl)cc2)=N1 (centres undefined) | > 1 | 0.00251 | 0.0139 | 

Row | Compound | Ki [3] [µM] | Kb [4] [µM] | Ki [5] [µM] | also measured
18 | NC(=NS(=O)(=O)c1ccc(Cl)cc1)N1CC(c2ccccc2)C(c2ccc(Cl)cc2)=N1 (centres undefined) | > 1 | 0.000316 | 0.0161 | logP [6]: 4.3; Activity [7]: 7; Activity [8]: 1.7
19 | CN=C(NS(=O)(=O)c1ccc(Cl)cc1)N1CC(c2ccc(Cl)cc2)C(c2ccc(Cl)cc2)=N1 (centres undefined) |  |  | 0.255 | 
20 | CN=C(NS(=O)(=O)c1ccc(C(F)(F)F)cc1)N1C[C@@H](c2ccccc2)C(c2ccc(Cl)cc2)=N1 | > 1 | 0.0316 | 0.293 | 
21 | CN=C(NS(=O)(=O)c1ccc(OC)cc1)N1CC(c2ccccc2)C(c2ccc(Cl)cc2)=N1 (centres undefined) |  | 0.01 | 0.0229 | 
22 | CN/C(=N\S(=O)(=O)c1ccc(Cl)cc1)N1C[C@H](c2ccccc2)C(c2ccc(Cl)cc2)=N1 |  |  |  | ED50 [1]: 5.5 mg/kg
23 | CN=C(NS(=O)(=O)c1ccc(Cl)cc1)N1C[C@H](c2ccccc2)C(c2ccc(Cl)cc2)=N1 [IBIPINABANT] |  |  |  | logP [6]: 4.8; Activity [7]: 14.8; Activity [8]: 1.4
24 | C/N=C(\NS(=O)(=O)c1ccc2ccccc2c1)N1CC(c2ccccc2)C(c2ccc(Cl)cc2)=N1 (centres undefined) |  | 0.00316 | 0.0218 | 
25 | Cc1cc(C)c(S(=O)(=O)NC(=N)N2CC(c3ccccc3)C(c3ccc(Cl)cc3)=N2)c(C)c1 (centres undefined) | > 1 | 0.000398 | 0.0242 | 
26 | C/N=C(\NS(=O)(=O)c1c(C)cc(C)cc1C)N1CC(c2ccccc2)C(c2ccc(Cl)cc2)=N1 (centres undefined) |  | 0.000398 | 0.0542 | 
27 | C/N=C(\NS(=O)(=O)c1ccccc1Cl)N1CC(c2ccccc2)C(c2ccc(Cl)cc2)=N1 (centres undefined) | > 1 | 0.00501 | 0.0754 | 
28 | C/N=C(\NS(=O)(=O)c1ccccc1)N1CC(c2ccccc2)C(c2ccc(Cl)cc2)=N1 (centres undefined) |  | 0.0316 | 0.17 | 
29 | Cc1ccc(S(=O)(=O)NC(=N)N2CC(c3ccccc3)C(c3ccc(Cl)cc3)=N2)cc1 (centres undefined) | > 1 | 0.00398 | 0.197 | ED50 [1]: > 30 mg/kg; LED [2]: > 30 mg/kg
30 | N=C(NS(=O)(=O)c1ccc(F)cc1)N1CC(c2ccccc2)C(c2ccc(Cl)cc2)=N1 (centres undefined) | > 1 | 0.001 | 0.0526 | 
31 | CNC(=NS(=O)(=O)c1ccc(C(F)(F)F)cc1)N1CC(c2ccccc2)C(c2ccc(Cl)cc2)=N1 (centres undefined) | > 1 | 0.000501 | 0.221 | 
32 | O=C(NS(=O)(=O)c1ccc(Cl)cc1)N1CC(c2ccccc2)C(c2ccc(Cl)cc2)=N1 (centres undefined) |  |  | > 1 | 
33 | C/N=C(\NC(=O)c1ccc(Cl)cc1)N1CC(c2ccccc2)C(c2ccc(Cl)cc2)=N1 (centres undefined) |  | 0.002 | 0.0706 | 
